Reference: ChEMBL document CHEMBL1255187, “Structure-based design and synthesis of potent, ethylenediamine-based, mammalian farnesyltransferase inhibitors as anticancer agents” (J Med Chem, 2010)

Tests used:
[1] = target: Geranylgeranyl transferase type I (Homo sapiens, UniProt P49354+P53609); experiment: Inhibition of human geranylgeranyltransferase-1 assessed as incorporation of [3H]GGPP into H-Ras-CVLL; type: protein-complex assay
In short: (§1)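 In vitro radiometric assay measuring transfer of [3H]FPP (FTase) or [3H]GGPP (GGTase-I) onto recombinant H-Ras-CVLS or H-Ras-CVLL, respectively.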

[2] = target: Protein farnesyltransferase (Homo sapiens, UniProt P49354+P49356); experiment: Inhibition of human farnesyltransferase assessed as incorporation of [3H]FPP into H-Ras-CVLS; type: protein-complex assay; in short: as §1
Homo sapiens = organism: Homo sapiens; experiment: Selectivity ratio of IC50 for human geranylgeranyltransferase-1 to IC50 for human farnesyltransferase
[3] = target: Protein farnesyltransferase (Mus musculus, UniProt Q61239+Q8K2I1); experiment: Inhibition of H-Ras farnesylation expressed in mouse NIH3T3 cells; type: functional, cell-based
In short: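 Oncogenic H-Ras-transformed NIH3T3 cells were treated with a range of inhibitor concentrations. Detection used peroxidase-conjugated secondary antibodies and enhanced chemiluminescence. IC50 is the mean of three independent assays ± SD unless stated otherwise.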

[4] = target: Geranylgeranyl transferase type 1 (Mus musculus, UniProt Q61239+Q8BUY9); experiment: Inhibition of Rap1A geranylgeranylation expressed in mouse NIH3T3 cells; type: functional, cell-based
In short: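 Oncogenic H-Ras-transformed NIH3T3 cells were treated with a range of inhibitor concentrations. […] Detection used peroxidase-conjugated secondary antibodies and enhanced chemiluminescence. IC50 is the mean of three independent assays ± SD unless stated otherwise.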

| Compound | IC50 [1] | IC50 [2] | Selectivity ratio (Homo sapiens) | IC50 [3] | IC50 [4] |
| --- | --- | --- | --- | --- | --- |
| Cn1cnc(S(=O)(=O)N(CCN(Cc2cncn2C)c2ccc(C#N)cc2)Cc2cccc(-c3ccccc3)c2)c1 | 550 nM | 230 nM | 2.4 | 3000 nM | > 10000 nM |
| Cn1cnc(S(=O)(=O)N(CCN(Cc2cncn2C)c2ccc(C#N)cc2)Cc2ccc(-n3cccc3)cc2)c1 | 5800 nM | 390 nM | 15 | 4000 nM | > 10000 nM |
| C=C(C)CN(CCN(Cc1cncn1C)c1ccc(C#N)cc1)S(=O)(=O)c1cn(C)cn1 | 600 nM | 114 nM | 5.3 | > 10000 nM | > 10000 nM |
| C=C(Br)CN(CCN(Cc1cncn1C)c1ccc(C#N)cc1)S(=O)(=O)c1cn(C)cn1 | 5500 nM | 180 nM | 31 | 5700 nM | > 10000 nM |
| Cn1cncc1CN(CCN(Cc1ccccc1)S(=O)(=O)c1ccccc1)c1ccc(C#N)cc1 | 310 nM | 41 nM | 7.6 | 300 nM | > 10000 nM |
| C=CCN(CCN(Cc1cncn1C)c1ccc(C#N)cc1)S(=O)(=O)c1cn(C)cn1 | > 10000 nM | 54 nM | > 14 | > 10000 nM | > 10000 nM |
| Cc1ccccc1CN(CCN(Cc1cncn1C)c1ccc(C#N)cc1)S(=O)(=O)c1cn(C)cn1 | 780 nM | 51 nM | 15 | 1000 nM | > 10000 nM |
| Cn1cncc1CN(CCN(Cc1ccccc1)S(=O)(=O)c1cccc2cccnc12)c1ccc(C#N)cc1 | 10000 nM | 30 nM | 333 | 600 nM | > 10000 nM |
| Cn1cncc1CN(CCN(CC1CCCCC1)S(=O)(=O)c1ccccn1)c1ccc(C#N)cc1 | 610 nM | 400 nM | 1.5 | 268 nM | 6200 nM |
| Cn1cnc(S(=O)(=O)N(CCN(Cc2cncn2C)c2ccc(C#N)cc2)Cc2cccs2)c1 | 5900 nM | 2300 nM | 2.6 | 400 nM | > 10000 nM |
| Cc1cccc(CN(CCN(Cc2cncn2C)c2ccc(C#N)cc2)S(=O)(=O)c2cn(C)cn2)c1 | 630 nM | 54 nM | 12 | 300 nM | > 10000 nM |
| Cn1cnc(S(=O)(=O)N(CCN(Cc2cncn2C)c2ccc(C#N)cc2)Cc2ccc(C#N)cc2)c1 | 6500 nM | 370 nM | 18 | > 10000 nM | > 10000 nM |
| Cn1cnc(S(=O)(=O)N(CCN(Cc2cncn2C)c2ccc(C#N)cc2)CC2CCN(c3ncccn3)CC2)c1 | > 10000 nM | 510 nM | > 20 | > 10000 nM | > 10000 nM |
| Cn1cnc(S(=O)(=O)N(CCN(Cc2cncn2C)c2ccc(C#N)cc2)CC(=O)NC(C)(C)C)c1 | > 10000 nM | 1400 nM | > 7.1 | > 10000 nM | > 10000 nM |
| Cn1cnc(S(=O)(=O)N(CCN(Cc2cncn2C)c2ccc(C#N)cc2)CCn2cccc2)c1 | 510 nM | 30 nM | 17 | 4300 nM | > 10000 nM |
